pKi: −log10 of the molar value.
Legend:
Type in all cases: cell-based
[1] = biological target: Somatostatin receptor type 3 (Homo sapiens, UniProt P32745); test: Binding affinity towards human sst3 receptor expressed in CHO-K1 cells
How it was run: (§1)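 Competitive radioligand binding. Each point was run in triplicate, and each compound was tested in at least two separate experiments.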

[2] = biological target: Somatostatin receptor type 5 (Homo sapiens, UniProt P35346); test: Binding affinity towards human sst5 receptor expressed in CHO-K1 cells
Sequence of Somatostatin receptor type 5 (P35346 whole entry): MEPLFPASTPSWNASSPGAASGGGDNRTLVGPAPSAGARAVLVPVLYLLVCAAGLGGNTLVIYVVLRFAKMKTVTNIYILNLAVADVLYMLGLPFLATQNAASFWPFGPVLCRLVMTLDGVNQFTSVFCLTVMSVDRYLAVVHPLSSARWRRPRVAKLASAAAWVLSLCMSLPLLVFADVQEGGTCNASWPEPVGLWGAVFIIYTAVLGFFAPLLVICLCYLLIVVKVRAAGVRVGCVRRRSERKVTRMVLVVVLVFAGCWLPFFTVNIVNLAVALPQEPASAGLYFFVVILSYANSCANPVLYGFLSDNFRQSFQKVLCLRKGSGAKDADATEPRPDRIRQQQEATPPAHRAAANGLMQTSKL
How it was run: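 Radioligand was labelled SRIF28. Points were run in triplicate, with at least two independent experiments per compound.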

[3] = biological target: Somatostatin receptor type 4 (Homo sapiens, UniProt P31391); test: Binding affinity towards human sst4 receptor expressed in CHO-K1 cells; how it was run: as §1
Sequence of Somatostatin receptor type 4 (P31391 whole entry): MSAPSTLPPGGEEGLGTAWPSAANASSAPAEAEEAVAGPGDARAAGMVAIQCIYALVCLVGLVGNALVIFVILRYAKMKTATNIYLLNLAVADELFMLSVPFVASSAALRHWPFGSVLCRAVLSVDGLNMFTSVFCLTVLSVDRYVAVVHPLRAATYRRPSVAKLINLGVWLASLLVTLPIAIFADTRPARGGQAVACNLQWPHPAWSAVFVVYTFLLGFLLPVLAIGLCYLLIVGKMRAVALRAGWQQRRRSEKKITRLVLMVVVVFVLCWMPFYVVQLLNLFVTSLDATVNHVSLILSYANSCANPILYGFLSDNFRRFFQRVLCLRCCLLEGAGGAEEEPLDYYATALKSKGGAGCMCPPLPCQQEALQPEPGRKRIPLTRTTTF

[4] = biological target: Somatostatin receptor type 2 (Homo sapiens, UniProt P30874); test: Binding affinity towards human sst2 receptor expressed in CHO-K1 cells; how it was run: as §1
Sequence of Somatostatin receptor type 2 (P30874 whole entry): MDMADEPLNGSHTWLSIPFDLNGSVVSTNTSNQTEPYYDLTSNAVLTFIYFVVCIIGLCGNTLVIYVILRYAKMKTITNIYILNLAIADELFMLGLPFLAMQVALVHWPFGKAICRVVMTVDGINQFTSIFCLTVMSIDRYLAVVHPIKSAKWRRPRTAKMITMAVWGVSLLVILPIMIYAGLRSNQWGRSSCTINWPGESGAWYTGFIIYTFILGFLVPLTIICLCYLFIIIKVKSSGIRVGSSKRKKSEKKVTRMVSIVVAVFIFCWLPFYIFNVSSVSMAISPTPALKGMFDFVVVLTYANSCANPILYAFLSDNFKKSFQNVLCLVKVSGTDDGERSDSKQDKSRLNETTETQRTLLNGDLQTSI

[5] = biological target: Somatostatin receptor type 1 (Homo sapiens, UniProt P30872); test: Binding affinity towards human sst1 receptor expressed in CHO-K1 cells; how it was run: as §1
Sequence of Somatostatin receptor type 1 (P30872 whole entry): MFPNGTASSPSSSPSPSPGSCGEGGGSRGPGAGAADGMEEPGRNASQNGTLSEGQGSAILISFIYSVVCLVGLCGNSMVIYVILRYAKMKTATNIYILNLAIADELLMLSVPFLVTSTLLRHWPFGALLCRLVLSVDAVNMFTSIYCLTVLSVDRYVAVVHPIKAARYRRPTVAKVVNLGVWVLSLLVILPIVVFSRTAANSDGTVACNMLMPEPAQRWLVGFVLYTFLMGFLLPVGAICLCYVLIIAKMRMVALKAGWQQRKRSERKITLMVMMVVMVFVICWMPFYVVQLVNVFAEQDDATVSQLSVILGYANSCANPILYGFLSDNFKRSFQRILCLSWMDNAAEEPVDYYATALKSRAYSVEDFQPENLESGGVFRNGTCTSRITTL

Sequence of Somatostatin receptor type 3 (P32745 whole entry): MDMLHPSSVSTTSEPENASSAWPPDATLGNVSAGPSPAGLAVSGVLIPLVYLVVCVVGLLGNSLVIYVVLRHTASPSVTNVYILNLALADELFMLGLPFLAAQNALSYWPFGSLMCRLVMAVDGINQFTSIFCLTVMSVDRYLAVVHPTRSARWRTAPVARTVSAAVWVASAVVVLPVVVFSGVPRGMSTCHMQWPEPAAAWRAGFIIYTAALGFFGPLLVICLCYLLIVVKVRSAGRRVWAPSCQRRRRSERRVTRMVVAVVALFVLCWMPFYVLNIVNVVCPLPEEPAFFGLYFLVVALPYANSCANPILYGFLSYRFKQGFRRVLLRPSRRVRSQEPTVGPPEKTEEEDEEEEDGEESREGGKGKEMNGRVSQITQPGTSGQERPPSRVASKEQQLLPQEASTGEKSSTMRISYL

In the case of `NCC1CCCC(CNC(=O)[C@H](Cc2c[nH]c3ccccc23)NC(=O)N2CCC3(C=Cc4ccccc43)CC2)C1` (some centres undefined), the pKi [1] was 5.44, the pKi [2] was 5.30 and the pKi [3] was 5.61. The pKi [4] was 8.40 and the pKi [5] was 6.27.

Compound `C[C@@H](O)[C@@H]1NC(=O)[C@H](Cc2ccccc2)NC(=O)[C@@H]2CCCN2C(=O)[C@H](Cc2ccc(O)cc2)NC(=O)[C@@H](Cc2c[nH]c3ccccc23)NC(=O)[C@H](CCCCN)NC1=O` (stereo in doubt) has a pKi [4] of 9.30.

`NC[C@@H]1CCC[C@H](CNC(=O)[C@H](Cc2c[nH]c3ccccc23)NC(=O)N2CCC3(C=Cc4ccccc43)CC2)C1` was tested, and the pKi [1] was 5.53, the pKi [2] was 5.35 and the pKi [3] was 5.70. It also gave a pKi [4] of 8.80 and a pKi [5] of 5.76.

For `NCCCCC(NC(=O)[C@@H](Cc1c[nH]c2ccccc12)NC(=O)N1CCC2(C=Cc3ccccc32)CC1)C(N)=O` (some centres undefined), the pKi [4] was 7.28.

For `NCCCCNC(=O)C(Cc1c[nH]c2ccccc12)NC(=O)N1CCC2(C=Cc3ccccc32)CC1` (centres undefined), the pKi [1] was 5.25, the pKi [2] was under 5.00 and the pKi [3] was under 5.00. For the same compound, the pKi [5] was 5.37.

Compound `NCCCCC(NC(=O)[C@H](Cc1c[nH]c2ccccc12)NC(=O)N1CCC2(C=Cc3ccccc32)CC1)C(=O)O` (some centres undefined) has a pKi [4] of 5.96.

`NCCCCCNC(=O)[C@@H](Cc1c[nH]c2ccccc12)NC(=O)N1CCC2(C=Cc3ccccc32)CC1` gave a pKi [1] of 5.59, a pKi [2] of under 5.00 and a pKi [3] of 5.16. It also gave a pKi [4] of 7.34 and a pKi [5] of 5.27.

Work on `NCCCNC(=O)[C@H](Cc1c[nH]c2ccccc12)NC(=O)N1CCC2(C=Cc3ccccc32)CC1` yielded a pKi [4] of 6.09.

In the case of `NCCCCCCNC(=O)[C@H](Cc1c[nH]c2ccccc12)NC(=O)N1CCC2(C=Cc3ccccc32)CC1`, the pKi [4] was 6.65.

`NC[C@H]1CCC[C@@H](CNC(=O)[C@H](Cc2c[nH]c3ccccc23)NC(=O)N2CCC3(C=Cc4ccccc43)CC2)C1` showed a pKi [1] of 5.43, a pKi [2] of 5.48 and a pKi [3] of 5.66. It also gave a pKi [4] of 7.70 and a pKi [5] of 5.61.

— ChEMBL document CHEMBL1131508, “Spiro[1H-indene-1,4'-piperidine] derivatives as potent and selective non-peptide human somatostatin receptor subtype 2 (sst2) agonists” (J Med Chem, 1998)
